The values that follow come from ChEMBL document CHEMBL2401702, “A class of sulfonamides with strong inhibitory action against the α-carbonic anhydrase from Trypanosoma cruzi” (J Med Chem, 2013).

Assay [1] in a line: Inhibition of Trypanosoma cruzi carbonic anhydrase preincubated for 15 mins to 6 hrs by CO2 hydration stopped-flow assay. An outline of the steps:
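Recombinant TcCA prepared in-house. Stopped-flow CO2 hydration assay with 0.2 mM phenol red read at 557 nm, in 20 mM HEPES pH 7.5 with 20 mM Na2SO4, at 20 °C. CO2 1.7–17 mM. Initial rates taken over 10–100 s and uncatalyzed rates subtracted. Inhibitor diluted down to 0.01 nM and preincubated with enzyme 15 min at room temperature or 6 h at 4 °C. KI by nonlinear least squares, mean of ≥3 determinations.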

For the next assay, the system named is Trypanosoma cruzi. Nature of the assay: Antitrypanosomal activity against Trypanosoma cruzi epimastigotes at 64 to 256 uM by ELISA. The assay is classed as functional, organism-based. The method, boiled down:
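Resazurin viability assay on log-phase T. cruzi epimastigotes (strains DM28 and Y). Cultures seeded 24 h at 28 °C, plated and incubated a further 48 h at 28 °C. Resazurin added, incubation 1–6 h, then dual-wavelength absorbance at 490 and 595 nm with background subtracted. Compounds tested at 256, 128 and 64 μM. Benznidazole as reference. Three experiments, each in triplicate.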
For orientation: In an ELISA, binding on a coated surface is turned into a signal by an enzyme label.

The next assay addresses Carbonic anhydrase 2 (Homo sapiens, UniProt P00918). Briefly: Inhibition of human carbonic anhydrase 2 preincubated for 15 mins to 6 hrs by CO2 hydration stopped-flow assay.
A further assay deals with Carbonic anhydrase 1 (Homo sapiens, UniProt P00915). Nature of the assay: Inhibition of human carbonic anhydrase 1 preincubated for 15 mins to 6 hrs by CO2 hydration stopped-flow assay.

Activity calls are given as the source filed them. No cut-off for these calls is given here.

Carbonic anhydrase 1, sequence (P00915 whole entry): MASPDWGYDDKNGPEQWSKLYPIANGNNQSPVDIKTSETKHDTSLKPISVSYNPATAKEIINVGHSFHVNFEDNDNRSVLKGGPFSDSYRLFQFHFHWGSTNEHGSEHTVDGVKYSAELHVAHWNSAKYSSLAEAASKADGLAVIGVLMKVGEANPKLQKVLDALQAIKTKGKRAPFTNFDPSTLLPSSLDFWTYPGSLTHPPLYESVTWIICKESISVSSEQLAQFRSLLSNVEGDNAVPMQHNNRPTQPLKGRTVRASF

With `NS(=O)(=O)c1ccc(NC(=O)Cc2ccccc2Br)c(Cl)c1`, the Ki in assay [1] was 7.8 nM.
`NS(=O)(=O)c1nnc(NC(=O)Cc2ccc(Cl)cc2)s1`: the outcome in the assay on Trypanosoma cruzi was inactive. This molecule gave a Ki in assay [1] of 0.95 nM.
The molecule `NS(=O)(=O)c1ccc(CCNC(=O)Cc2ccc(F)cc2)cc1` returned a Ki in assay [1] of 9.1 nM.
The molecule `COc1ccc(CC(=O)NCc2ccc(S(N)(=O)=O)cc2)cc1` displayed a Ki in assay [1] of 7.4 nM.
Molecule `NS(=O)(=O)c1nnc(NC(=O)Cc2ccccc2Br)s1` displayed a Ki in assay [1] of 0.83 nM.
In the case of `NS(=O)(=O)c1ccc(CNC(=O)Cc2ccccc2Br)cc1`, the affinity in assay [1], expressed as Ki, was 9 nM.
As for `NS(=O)(=O)c1nnc(NC(=O)Cc2ccc(F)cc2)s1`, the Ki in assay [1] worked out at 7.6 nM. The Ki values of the last two molecules are within 1.5-fold of each other.
For the molecule `NS(=O)(=O)c1ccc(NC(=O)Cc2ccccc2Br)c(F)c1`, the result in the assay with Trypanosoma cruzi was inactive. Besides, the affinity in assay [1], expressed as Ki, was 1.6 nM.
The molecule `NS(=O)(=O)c1ccc(NC(=O)Cc2ccc(Cl)cc2)c(Cl)c1` had a Ki in assay [1] of 7.7 nM. This counts as single-digit nanomolar.
In assay [1], `COc1ccc(CC(=O)Nc2ccc(S(N)(=O)=O)cc2)cc1` displayed a Ki of 8 nM.
The same measure, in the same setting: to `NS(=O)(=O)c1ccc(CNC(=O)Cc2ccc(Cl)cc2)cc1` belongs 12.5 nM.
`NS(=O)(=O)c1ccc(NC(=O)Cc2ccccc2Br)c(Br)c1`: in assay [1], the Ki was determined as 10.9 nM.
In the case of `NS(=O)(=O)c1ccc(CCNC(=O)Cc2ccccc2Br)cc1`, the outcome with Trypanosoma cruzi was inactive. Moreover, the inhibitory constant (Ki) in assay [1] was 3.3 nM.
With `COc1ccc(CC(=O)Nc2ccc(S(N)(=O)=O)cc2Cl)cc1`, the Ki in assay [1] worked out at 7.9 nM.
Take `NS(=O)(=O)c1ccc(CCNC(=O)Cc2ccc(Cl)cc2)cc1`: the Ki amounted to 11.8 nM in assay [1], 6.4 nM at Carbonic anhydrase 2 and 9.7 nM at Carbonic anhydrase 1.
As to `COc1ccc(CC(=O)Nc2ccc(S(N)(=O)=O)cc2Br)cc1`, in assay [1], the Ki came to 7.2 nM.
As to `COc1ccc(CC(=O)NCCc2ccc(S(N)(=O)=O)cc2)cc1`, the figures for the Ki (in assay [1]; on Carbonic anhydrase 2; on Carbonic anhydrase 1) were 7.5 nM, 0.81 nM and 3.7 nM, respectively.
For the molecule `NS(=O)(=O)c1ccc(NC(=O)Cc2ccc(F)cc2)cc1`, in assay [1], the Ki is 8.5 nM. This lies in the single-digit nanomolar range.
In turn, `NS(=O)(=O)c1ccc(NC(=O)Cc2ccc(F)cc2)c(Cl)c1` yielded a Ki in assay [1] of 7 nM. The Ki values of the last two molecules are within 1.5-fold of each other.
For the molecule `NS(=O)(=O)c1ccc(NC(=O)Cc2ccc(Cl)cc2)c(F)c1`, the outcome in the assay with Trypanosoma cruzi was inactive. In addition, the inhibitory constant (Ki) in assay [1] stood at 1.2 nM.
As to `NS(=O)(=O)c1ccc(NC(=O)Cc2ccc(Cl)cc2)cc1`, the affinity in assay [1], expressed as Ki, was 2.7 nM.
`NS(=O)(=O)c1ccc(NC(=O)Cc2ccc(F)cc2)c(Br)c1`: the Ki in assay [1] stood at 9 nM.
Consider `CC(=O)Nc1nnc(S(N)(=O)=O)s1` [ACETAZOLAMIDE], for which the Ki in assay [1] came to […].
`NS(=O)(=O)c1ccc(NC(=O)Cc2ccc(F)cc2)c(F)c1` yielded a Ki in assay [1] of 8.3 nM.
In assay [1], `COc1ccc(CC(=O)Nc2ccc(S(N)(=O)=O)cc2F)cc1` yielded a Ki of 4.1 nM. This Ki lies about 2-fold lower than the previous one.
`NS(=O)(=O)c1ccc(NC(=O)Cc2ccc(Cl)cc2)c(Br)c1`: in assay [1], the affinity, expressed as Ki, was 7.1 nM.
Consider `NS(=O)(=O)c1ccc(CNC(=O)Cc2ccc(F)cc2)cc1`, for which the Ki in assay [1] is 3.7 nM.
Same read-out and setting: then `NS(=O)(=O)c1ccc(NC(=O)Cc2ccccc2Br)cc1`, with 8.9 nM.
With `COc1ccc(CC(=O)Nc2nnc(S(N)(=O)=O)s2)cc1`, the outcome with Trypanosoma cruzi was inactive. In addition, the Ki in assay [1] is 0.51 nM.

A word on the Ki: it is a measure of affinity in units of concentration, obtained from inhibition or displacement. The low end stands for higher affinity, the high end for lower affinity.
